Experimental data taken from PubChem BioAssay AID488972 (Southern Research Specialized Biocontainment Screening …, 2010).
Calls of active or inactive are those of the source.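 The calls were made as follows: active = compounds blocking at least half of the virus-caused cell damage; inactive = the rest.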

Each molecule was assayed on HEp-2 RSV Long CPE, luminescence viability (assay: RSV cytopathic effect inhibition in HEp-2 cells, dose response, cell-based, RSV Long, luminescence viability, purified and synthesized compounds (AID 488972)).
Summary of the method: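 Material: HEp-2 cells infected with RSV strain Long; also added: RSV strain Long at MOI 0.45; incubation: 6 days at 37 °C; detection: luminescence-based measurement of viral cytopathic effect; measure: % CPE inhibition and constrained 4-parameter IC50; benchmarks: cell-only and virus-only wells; replication: triplicate wells per dose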
For `Cc1ccc(NC(=O)C2CCCN2S(=O)(=O)c2ccccc2)c(C)c1` (stereo unspecified), the IC50 was > 50 µM (inactive).
In the case of `Cc1ccc(NC(=O)[C@@H]2CCCN2S(=O)(=O)c2cccc3cccnc23)c(C)c1`, the IC50 is reported as 7.81 µM.
In the case of `CC(C)(C)c1csc(NC(=O)c2cccnc2)n1`, the IC50 is reported as > 50 µM (inactive).
In the case of `Cc1ccc(NC(=O)[C@H]2CCCN2S(=O)(=O)c2cccc3cccnc23)c(C)c1`, the IC50 is reported as > 50 µM (inactive).
`Cc1ccc(NC(=O)C2CCCN2C(=O)c2ccccc2)c(C)c1` (stereo unspecified) was tested, and the IC50 was > 50 µM (inactive).
In the case of `CSc1ncccc1C(=O)Nc1nc(C(C)(C)C)cs1`, the IC50 is reported as 16.2 µM.
`Cc1ccc(NC(=O)C2CCCN2C(=O)c2cccc3cccnc23)c(C)c1` (stereo unspecified) was tested, and the IC50 was > 50 µM (inactive).
For `Cc1ccc(NC(=O)C2CCCN2Cc2ccccc2)c(C)c1` (stereo unspecified), the IC50 was > 50 µM (inactive).
`Cc1ccc(NC(=O)C2CCCN2S(=O)(=O)c2ccc3ncccc3c2)c(C)c1` (stereo unspecified) was tested, and the IC50 was > 50 µM (inactive).
For `Cc1ccc(NC(=O)C(C)NS(=O)(=O)c2cccc3cccnc23)c(C)c1` (stereo unspecified), the IC50 was > 50 µM (inactive).
For `Cc1ccc(NC(=O)C2CCCN2S(=O)(=O)c2cccc3ccccc23)c(C)c1` (stereo unspecified), the IC50 was > 50 µM (inactive).
`Cc1ccc(NC(=O)C2CCCN2S(C)(=O)=O)c(C)c1` (stereo unspecified) was tested, and the IC50 was > 50 µM (inactive).
For `O=C(Nc1ccc(C(F)(F)F)cc1[N+](=O)[O-])O[C@H]1[C@H](Cc2ccccc2)NS(=O)(=O)[C@H]2C[C@@H]3C=C[C@]12O3`, the IC50 was > 50 µM (inactive).
In the case of `Cc1ccc(NC(=O)C2CCCN2S(=O)(=O)c2cccc3cnccc23)c(C)c1` (stereo unspecified), the IC50 is reported as > 50 µM (inactive).
In the case of `Cc1csc(NC(=O)c2cccnc2)n1`, the IC50 is reported as > 50 µM (inactive).
With `Cc1ccc(NC(=O)C2CCCN2S(=O)(=O)c2cccc3cc(C)cnc23)c(C)c1` (stereo unspecified) the IC50 was > 50 µM (inactive).
In the case of `Cc1ccc(NC(=O)CN(C)S(=O)(=O)c2cccc3cccnc23)c(C)c1`, the IC50 is reported as > 50 µM (inactive).
For `Cc1ccc(NC(=O)C2CCCN2Cc2cccc3cccnc23)c(C)c1` (stereo unspecified), the IC50 was > 50 µM (inactive).
In the case of `Cc1ccc(NC(=O)CNS(=O)(=O)c2cccc3cccnc23)c(C)c1`, the IC50 is reported as > 50 µM (inactive).
With `CSc1ncccc1C(=O)Nc1nc(C)cs1` the IC50 was > 50 µM (inactive).
For `Cc1ccc(NC(=O)C2CCCN2S(=O)(=O)c2cccc3cccnc23)c(C)c1` (stereo unspecified), the IC50 was 13.2 µM.
